In assay [1] the target is T1, Ornithine decarboxylase (Mus musculus) (UniProt P00860).
T1 sequence (whole entry): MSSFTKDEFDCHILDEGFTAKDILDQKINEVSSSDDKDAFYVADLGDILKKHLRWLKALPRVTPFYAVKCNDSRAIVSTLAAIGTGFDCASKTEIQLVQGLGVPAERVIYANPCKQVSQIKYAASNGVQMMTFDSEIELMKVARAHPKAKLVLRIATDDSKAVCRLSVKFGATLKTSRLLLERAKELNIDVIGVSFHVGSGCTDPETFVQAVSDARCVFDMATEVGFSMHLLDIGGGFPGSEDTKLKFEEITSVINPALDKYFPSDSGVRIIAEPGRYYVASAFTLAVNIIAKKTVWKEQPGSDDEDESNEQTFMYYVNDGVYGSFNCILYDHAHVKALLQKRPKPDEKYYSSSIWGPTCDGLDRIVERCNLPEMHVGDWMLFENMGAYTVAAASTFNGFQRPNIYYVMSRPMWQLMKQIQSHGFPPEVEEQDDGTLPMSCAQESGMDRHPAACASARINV
Briefly: Compound was evaluated for the ability to inhibit the phorbol ester induced increase of mouse epidermal ornithine decarboxylase. Type of assay: functional. The method in brief: (§1)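 Retinoids applied topically to mouse skin at 0.1, 1.0, 5.0, 10 and 50 nmol, 1 h before 10 nmol TPA. Epidermal ODC activity measured 4.5 h after TPA as nmol CO2/30 min per mg protein. ID50 (dose giving 50% inhibition of TPA-induced ODC) read from dose-response curves; three experiments, results normalized.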

Assay [2] deals with T1, Ornithine decarboxylase (Mus musculus). Briefly: Compound was evaluated for the percentage inhibition of test retinoid as compared to the control by ODCassay. Type of assay: functional. Particulars: concentration not given here. The method in brief: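 Single topical retinoid dose of 34 nmol given 1 h before 10 nmol TPA on mouse skin. Epidermal ODC assayed 4.5 h after TPA as nmol CO2/30 min per mg protein. Three groups of two mice each. % inhibition = [(ODC with TPA) − (ODC with TPA + retinoid)]/(ODC with TPA) × 100.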

The subject of assay [3] is HL-60. Briefly: Compound was evaluated for the retinoid-induced differentiation of the human myeloid leukemia cell line HL-60 using trans-retinoic acid as the standard. Type of assay: functional. The following applies: read-out: ED50 (the source's name).
Assay [4] concerns the target T1, Ornithine decarboxylase (Mus musculus). Briefly: Compound was evaluated for the ability to inhibit the phorbol ester induced increase of mouse epidermal ornithine decarboxylase (ODC) activity by 50% when administered topically using ODC assay. The format is functional. The method in brief: as §1
For assay [5], the target named is Ornithine decarboxylase (Mus musculus) (UniProt P00860). Briefly: Compound was evaluated for the ability to inhibit the phorbol ester induced increase of mouse epidermal ornithine decarboxylase (ODC) activity by 50% when administered topically using ODC assay.

Usually inhibition stands for the change of the read-out against control, counted positive when it falls. Read a low inhibition as a response near the control. With `CCCCCCCCCCCCCC(=O)OCC1(C)[C@H]2[C@@H]3C=C(CO)C[C@]4(O)C(=O)C(C)=C[C@H]4[C@@]3(O)[C@H](C)[C@@H](O)[C@]21OC(C)=O.COC(=O)c1ccc(/C=C(\C)c2ccc3c(c2)C(C)(C)CS3)cc1` (some centres undefined), the ID50 in assay [1] worked out at 1.2 nM. This compound showed an inhibition in assay [2] of 94%.

With `C/C(=C\C=C\[C@H]1C[C@@H]1C(=O)O)c1ccc2c(c1)C(C)(C)CCS2`, in assay [3], the EC50 is more than 1000 nM. The compound further came in with an ID50 in assay [4] of 35 nM. On the same counts, the results for `CC(/C=C/C=C(\C)c1ccc2c(c1)C(C)(C)CCS2)=C\C(=O)O` are 500 nM and 3.3 nM.

On to `CC1(C)CC(C)(C)c2cc(/C(=C/c3ccc(C(=O)O)cc3)C(F)(F)F)ccc2S1`, for which the ID50 in assay [4] is more than 50 nM.

As for `C/C(=C\c1ccc(C(=O)O)cc1)c1ccc2c(c1)C(C)(C)CC(C)(C)S2`, in assay [3], the EC50 is more than 1000 nM. This compound displayed an ID50 in assay [4] of 0.31 nM.

Turning to `CC(/C=C/C=C(\C)c1ccc2c(c1)C(C)(C)CC(C)(C)S2)=C\C(=O)O`, the EC50 in assay [3] was more than 1000 nM. For the same compound, the ID50 in assay [4] worked out at 3.7 nM. With `CC1(C)CCOc2ccc(/C(=C/c3ccc(C(=O)O)cc3)C(F)(F)F)cc21`, the EC50 in assay [3] is more than 1000 nM. Moreover, the ID50 in assay [4] is more than 50 nM. Take `C/C(=C\c1ccc(C(=O)O)cc1)c1ccc2c(c1)C(C)(C)CS2.CCCCCCCCCCCCCC(=O)OCC1(C)[C@H]2[C@@H]3C=C(CO)C[C@]4(O)C(=O)C(C)=C[C@H]4[C@@]3(O)[C@H](C)[C@@H](O)[C@]21OC(C)=O` (some centres undefined): in assay [1], the ID50 was found to be 22 nM. Moreover, the inhibition in assay [2] was 91%. Take `COC(=O)c1ccc(/C=C(/c2ccc3c(c2)C(C)(C)CCO3)C(F)(F)F)cc1`: the ID50 in assay [4] is more than 50 nM. As to `COC(=O)c1ccc(/C=C(\C)c2ccc3c(c2)C(C)(C)CC(C)(C)S3)cc1`, the ID50 in assay [5] was determined as 0.3 nM. Turning to `CC1=C(/C=C/C(C)=C/C=C/C(C)=C\C(=O)O)C(C)(C)CCC1` [ISOTRETINOIN], in assay [3], the EC50 amounted to 100 nM. For `CC1(C)CCSc2ccc(/C(=C/c3ccc(C(=O)O)cc3)C(F)(F)F)cc21`, in assay [3], the EC50 was more than 1000 nM. The compound also came in with an ID50 in assay [4] of 35 nM.

For `CC1=C(/C=C/C(C)=C/C=C/C(C)=C/C(=O)O)C(C)(C)CCC1` [TRETINOIN], the EC50 in assay [3] turned out to be 50 nM. The ID50 in assay [4] was determined as 0.12 nM. As to `COC(=O)c1ccc(/C=C(/c2ccc3c(c2)C(C)(C)CC(C)(C)S3)C(F)(F)F)cc1`, the ID50 in assay [4] is more than 50 nM. The compound `COC(=O)c1ccc(/C=C(/c2ccc3c(c2)C(C)(C)CCS3)C(F)(F)F)cc1` gave an ID50 in assay [4] of more than 50 nM.

The record behind these values is ChEMBL document CHEMBL1125746, “Novel heteroarotinoids: synthesis and biological activity” (1991).
